The text below walks through data of ChEMBL document CHEMBL3046736, “Kinetic studies of novel inhibitors of endomorphin degrading enzymes” (Med Chem Res, 2012).

Test [1] has as its target T1, Dipeptidyl peptidase 4 (Homo sapiens, UniProt P27487). Briefly: Inhibition of DPP-4 (unknown origin) assessed as inhibition of endomorphin-1 degradation after 30 min. In short, it runs like this: (§1)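 Purified commercial DPP IV (0.002 mg protein/ml) incubated with endomorphin and inhibitor, each from 1 mM solutions in 50 mM Tris–HCl pH 7.4, at 37°C for 0, 7.5, 15, 22.5 and 30 min. Stopped on ice with 1 M HCl, centrifuged. Rate constant k from linear regression of ln(A/A0) of peptide peak area versus time; t1/2 = ln2/k. Three independent experiments in duplicate.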

Test [2] concerns the target T1, Dipeptidyl peptidase 4. Briefly: Inhibition of DPP-4 (unknown origin) assessed as inhibition of endomorphin-2 degradation after 30 min. In short, it runs like this: as §1
Test [3] addresses T1, Dipeptidyl peptidase 4. Description: Inhibition of DPP-4 (unknown origin) assessed as half-life of endomorphin-1 after 30 min by RP-HPLC analysis (reference value: […] +/- 0.52 min).
Target sequence in this assay (P27487 whole entry, looked up): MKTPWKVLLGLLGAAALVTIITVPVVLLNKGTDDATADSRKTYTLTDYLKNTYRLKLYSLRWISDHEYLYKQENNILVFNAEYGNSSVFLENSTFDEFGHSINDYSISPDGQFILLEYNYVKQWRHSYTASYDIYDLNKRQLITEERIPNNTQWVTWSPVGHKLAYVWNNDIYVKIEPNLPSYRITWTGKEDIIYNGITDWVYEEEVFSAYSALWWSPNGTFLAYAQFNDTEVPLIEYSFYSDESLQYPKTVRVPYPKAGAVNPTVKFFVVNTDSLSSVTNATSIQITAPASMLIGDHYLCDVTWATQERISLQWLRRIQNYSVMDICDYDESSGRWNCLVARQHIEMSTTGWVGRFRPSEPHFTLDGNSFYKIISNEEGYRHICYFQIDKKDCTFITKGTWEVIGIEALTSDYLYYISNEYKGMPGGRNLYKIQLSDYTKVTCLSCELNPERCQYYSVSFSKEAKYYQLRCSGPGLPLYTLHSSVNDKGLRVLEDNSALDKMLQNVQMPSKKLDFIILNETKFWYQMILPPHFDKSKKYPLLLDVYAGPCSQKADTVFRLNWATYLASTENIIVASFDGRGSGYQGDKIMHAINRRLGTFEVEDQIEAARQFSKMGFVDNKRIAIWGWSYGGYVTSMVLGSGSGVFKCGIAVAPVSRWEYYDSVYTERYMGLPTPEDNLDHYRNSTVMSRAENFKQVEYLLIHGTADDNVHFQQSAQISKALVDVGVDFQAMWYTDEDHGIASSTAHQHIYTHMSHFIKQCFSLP
Test [4] concerns the target T1, Dipeptidyl peptidase 4. Description: Inhibition of DPP-4 (unknown origin) assessed as half-life of endomorphin-2 after 30 min by RP-HPLC analysis (reference value: […] +/- 0.64 min).
Target sequence in this assay (P27487 whole entry, looked up): as above
Test [5] concerns the target T2, Aminopeptidase N (Homo sapiens, UniProt P15144). Briefly: Inhibition of APM (unknown origin) assessed as inhibition of endomorphin-2 degradation after 30 min.
For test [6], the target named is T2, Aminopeptidase N. Briefly: Inhibition of APM (unknown origin) assessed as inhibition of endomorphin-1 degradation after 30 min.
Test [7] has as its target T2, Aminopeptidase N.
Test [8] deals with T2, Aminopeptidase N. This is another data set of the same source.

The structures appear in SMILES notation. Residues, ends and D or L forms follow the SMILES beside them.

T2 sequence (P15144 whole entry): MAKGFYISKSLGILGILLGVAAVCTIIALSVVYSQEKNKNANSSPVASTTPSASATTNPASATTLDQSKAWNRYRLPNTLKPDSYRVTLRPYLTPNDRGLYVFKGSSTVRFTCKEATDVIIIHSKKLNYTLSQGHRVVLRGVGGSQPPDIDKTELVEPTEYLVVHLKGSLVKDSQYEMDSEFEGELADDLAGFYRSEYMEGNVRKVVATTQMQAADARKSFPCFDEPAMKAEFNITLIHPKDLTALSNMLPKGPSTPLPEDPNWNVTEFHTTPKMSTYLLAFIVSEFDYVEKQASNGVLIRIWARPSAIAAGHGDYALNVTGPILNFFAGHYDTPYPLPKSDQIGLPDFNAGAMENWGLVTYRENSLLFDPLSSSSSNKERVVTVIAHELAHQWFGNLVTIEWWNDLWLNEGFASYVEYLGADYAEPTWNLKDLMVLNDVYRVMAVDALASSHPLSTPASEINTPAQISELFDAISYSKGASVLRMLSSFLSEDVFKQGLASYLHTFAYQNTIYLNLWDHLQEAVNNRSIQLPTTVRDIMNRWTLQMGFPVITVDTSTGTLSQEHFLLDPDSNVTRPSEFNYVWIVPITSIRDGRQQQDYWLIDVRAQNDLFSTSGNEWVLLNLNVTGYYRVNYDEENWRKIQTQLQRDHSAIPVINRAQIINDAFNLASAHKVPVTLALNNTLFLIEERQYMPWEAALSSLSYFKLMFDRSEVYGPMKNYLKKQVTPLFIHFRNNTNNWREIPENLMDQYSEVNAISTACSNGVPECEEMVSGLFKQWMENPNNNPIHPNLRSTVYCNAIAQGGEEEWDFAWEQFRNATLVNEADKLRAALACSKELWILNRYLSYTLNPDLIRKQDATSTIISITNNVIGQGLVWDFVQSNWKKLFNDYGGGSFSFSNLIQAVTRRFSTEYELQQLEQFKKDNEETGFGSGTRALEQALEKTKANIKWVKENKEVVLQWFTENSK

Broadly, the Ki is the dissociation constant of the complex between target and ligand, obtained from inhibition or displacement. One may read the inhibition as the change of the read-out against control, counted positive when it falls. For the compound `C[C@H](NC(=O)[C@@H]1CCCN1C(=O)[C@@H](N)Cc1ccc(O)cc1)C(N)=O` (H-Tyr-Pro-Ala-NH2), the inhibition constant (Ki) came to 420 µM on Dipeptidyl peptidase 4 [1] and 170 µM on Dipeptidyl peptidase 4 [2]. The inhibition at Dipeptidyl peptidase 4 [1] is 26.7%; at Dipeptidyl peptidase 4 [2], 44.8%. Besides, the T1/2 on Dipeptidyl peptidase 4 [3] stood at 22.9 min; at Dipeptidyl peptidase 4 [4], 19.8 min.
For `C[C@H](NC(=O)[C@@H]1CCCN1C(=O)[C@@H](N)Cc1ccc(O)cc1)C(=O)O` (H-Tyr-Pro-Ala-OH), the T1/2 at Dipeptidyl peptidase 4 [3] was found to be 27.5 min; at Dipeptidyl peptidase 4 [4] it was 27.4 min.
The matching figures for `CC[C@H](C)[C@H](N)C(=O)N1CCC[C@H]1C(=O)N[C@H](C(=O)O)[C@@H](C)CC`: 530 min and 383 min.
Regarding `CCCCC[C@H](CC(=O)NO)C(=O)N[C@H](C(=O)N1CCC[C@H]1CO)C(C)C` [ACTINONIN], the results for the Ki at Aminopeptidase N [5] and on Aminopeptidase N [6] were 300 µM and 390 µM, respectively. Moreover, the T1/2 at Aminopeptidase N [7] is 46.3 min; at Aminopeptidase N [8] it was 36.8 min.
